From PMC5292677 (Leukemia, 2016)

Tested on: patients with myelofibrosis
Test: Phase I safety: drug-related adverse events, DLTs, tolerability
Type: in vivo, human
Outline: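 Design was 3+3 dose escalation of oral test compound QD (75–400 mg) or BID (100–400 mg) in 28-day cycles. AEs were graded by CTCAE v4.0 with causality, alongside labs, ECGs, vital signs and physical exams. A DLT was grade 4 cytopenia, other grade 3/4 hematologic toxicity, or grade 3/4 non-hematologic toxicity, excluding manageable GI events. The population was all patients dosed ≥1 time.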

For `C[C@H](Nc1cc(-c2cnn(C)c2)cc(Nc2cnccn2)n1)c1ccc(F)cc1` [NS-018], the “Drug-related anemia, all grades” value (75 mg QD (n=3)) was 0 n (%), the “Drug-related diarrhea, all grade” value (75 mg QD (n=3)) was 0 n (%) and the “Drug-related dizziness, all grade” value (75 mg QD (n=3)) was 0 n (%). The “Drug-related esophageal reflux, all grade” value (75 mg QD (n=3)) was 0 n (%), the “Drug-related headache, all grade” value (75 mg QD (n=3)) was 0 n (%) and the “Drug-related nausea, all grade” value (75 mg QD (n=3)) was 0 n (%). For the same molecule, the “Drug-related paresthesia, all grade” value (75 mg QD (n=3)) was 0 n (%), the “Drug-related thrombocytopenia, Grade 1/2” value (75 mg QD (n=3)) was 0 n (%) and the “Drug-related thrombocytopenia, Grade 3” value (75 mg QD (n=3)) was 0 n (%). For the same molecule, the “Drug-related thrombocytopenia, Grade 4” value (75 mg QD (n=3)) was 1 (33) n (%), the “Drug-related thrombocytopenia, all grades” value (75 mg QD (n=3)) was 1 (33) n (%) and the “Drug-related vomiting, all grade” value (75 mg QD (n=3)) was 0 n (%). The “Drug-related weight increased, all grade” value (75 mg QD (n=3)) was 0 n (%), the “Drug-related anemia, all grades” value (100 mg BID (n=5)) was 0 n (%) and the “Drug-related diarrhea, all grade” value (100 mg BID (n=5)) was 0 n (%). For the same molecule, the “Drug-related dizziness, all grade” value (100 mg BID (n=5)) was 0 n (%), the “Drug-related esophageal reflux, all grade” value (100 mg BID (n=5)) was 0 n (%) and the “Drug-related headache, all grade” value (100 mg BID (n=5)) was 0 n (%). For the same molecule, the “Drug-related nausea, all grade” value (100 mg BID (n=5)) was 0 n (%), the “Drug-related paresthesia, all grade” value (100 mg BID (n=5)) was 0 n (%) and the “Drug-related thrombocytopenia, Grade 1/2” value (100 mg BID (n=5)) was 0 n (%). The “Drug-related thrombocytopenia, Grade 3” value (100 mg BID (n=5)) was 1 (20) n (%), the “Drug-related thrombocytopenia, Grade 4” value (100 mg BID (n=5)) was 0 n (%) and the “Drug-related thrombocytopenia, all grades” value (100 mg BID (n=5)) was 1 (20) n (%). The “Drug-related vomiting, all grade” value (100 mg BID (n=5)) was 0 n (%), the “Drug-related weight increased, all grade” value (100 mg BID (n=5)) was 0 n (%) and the “Drug-related anemia, all grades” value (125 mg QD (n=4)) was 0 n (%). The “Drug-related diarrhea, all grade” value (125 mg QD (n=4)) was 0 n (%), the “Drug-related dizziness, all grade” value (125 mg QD (n=4)) was 0 n (%) and the “Drug-related esophageal reflux, all grade” value (125 mg QD (n=4)) was 0 n (%). For the same molecule, the “Drug-related headache, all grade” value (125 mg QD (n=4)) was 0 n (%), the “Drug-related nausea, all grade” value (125 mg QD (n=4)) was 0 n (%) and the “Drug-related paresthesia, all grade” value (125 mg QD (n=4)) was 0 n (%). The “Drug-related thrombocytopenia, all grades” value (125 mg QD (n=4)) was 0 n (%), the “Drug-related vomiting, all grade” value (125 mg QD (n=4)) was 0 n (%) and the “Drug-related weight increased, all grade” value (125 mg QD (n=4)) was 0 n (%). The “Drug-related anemia, all grades” value (200 mg BID (n=12)) was 0 n (%), the “Drug-related diarrhea, all grade” value (200 mg BID (n=12)) was 2 (17) n (%) and the “Drug-related diarrhea, grade 3 or 4” value (200 mg BID (n=12)) was 0 n (%). For the same molecule, the “Drug-related dizziness, all grade” value (200 mg BID (n=12)) was 1 (8) n (%), the “Drug-related dizziness, grade 3 or 4” value (200 mg BID (n=12)) was 0 n (%) and the “Drug-related esophageal reflux, all grade” value (200 mg BID (n=12)) was 0 n (%). The “Drug-related headache, all grade” value (200 mg BID (n=12)) was 0 n (%), the “Drug-related nausea, all grade” value (200 mg BID (n=12)) was 1 (8) n (%) and the “Drug-related nausea, grade 3 or 4” value (200 mg BID (n=12)) was 0 n (%). For the same molecule, the “Drug-related paresthesia, all grade” value (200 mg BID (n=12)) was 0 n (%), the “Drug-related thrombocytopenia, Grade 1/2” value (200 mg BID (n=12)) was 1 (8) n (%) and the “Drug-related thrombocytopenia, all grades” value (200 mg BID (n=12)) was 1 (8) n (%). The “Drug-related vomiting, all grade” value (200 mg BID (n=12)) was 0 n (%), the “Drug-related weight increased, all grade” value (200 mg BID (n=12)) was 0 n (%) and the “Drug-related anemia, Grade 1/2” value (200 mg QD (n=9)) was 1 (11) n (%). The “Drug-related anemia, all grades” value (200 mg QD (n=9)) was 1 (11) n (%), the “Drug-related diarrhea, all grade” value (200 mg QD (n=9)) was 2 (22) n (%) and the “Drug-related diarrhea, grade 3 or 4” value (200 mg QD (n=9)) was 0 n (%). For the same molecule, the “Drug-related dizziness, all grade” value (200 mg QD (n=9)) was 0 n (%), the “Drug-related esophageal reflux, all grade” value (200 mg QD (n=9)) was 0 n (%) and the “Drug-related headache, all grade” value (200 mg QD (n=9)) was 0 n (%). For the same molecule, the “Drug-related nausea, all grade” value (200 mg QD (n=9)) was 1 (11) n (%), the “Drug-related nausea, grade 3 or 4” value (200 mg QD (n=9)) was 0 n (%) and the “Drug-related paresthesia, all grade” value (200 mg QD (n=9)) was 0 n (%). The “Drug-related thrombocytopenia, all grades” value (200 mg QD (n=9)) was 0 n (%), the “Drug-related vomiting, all grade” value (200 mg QD (n=9)) was 2 (22) n (%) and the “Drug-related vomiting, grade 3 or 4” value (200 mg QD (n=9)) was 0 n (%). For the same molecule, the “Drug-related weight increased, all grade” value (200 mg QD (n=9)) was 2 (22) n (%), the “Drug-related weight increased, grade 3 or 4” value (200 mg QD (n=9)) was 0 n (%) and the “Drug-related anemia, Grade 1/2” value (250 mg BID (n=8)) was 1 (13) n (%). For the same molecule, the “Drug-related anemia, Grade 3” value (250 mg BID (n=8)) was 0 n (%), the “Drug-related anemia, Grade 4” value (250 mg BID (n=8)) was 0 n (%) and the “Drug-related anemia, all grades” value (250 mg BID (n=8)) was 1 (13) n (%). For the same molecule, the “Drug-related diarrhea, all grade” value (250 mg BID (n=8)) was 0 n (%), the “Drug-related dizziness, all grade” value (250 mg BID (n=8)) was 1 (13)/1 (13) n (%) and the “Drug-related dizziness, grade 3 or 4” value (250 mg BID (n=8)) was 1 (13)/1 (13) n (%). The “Drug-related esophageal reflux, all grade” value (250 mg BID (n=8)) was 1 (13) n (%), the “Drug-related esophageal reflux, grade 3 or 4” value (250 mg BID (n=8)) was 0 n (%) and the “Drug-related headache, all grade” value (250 mg BID (n=8)) was 0 n (%). The “Drug-related nausea, all grade” value (250 mg BID (n=8)) was 2 (25) n (%), the “Drug-related nausea, grade 3 or 4” value (250 mg BID (n=8)) was 1 (13) n (%) and the “Drug-related paresthesia, all grade” value (250 mg BID (n=8)) was 0 n (%). For the same molecule, the “Drug-related thrombocytopenia, Grade 1/2” value (250 mg BID (n=8)) was 2 (25) n (%), the “Drug-related thrombocytopenia, Grade 3” value (250 mg BID (n=8)) was 0 n (%) and the “Drug-related thrombocytopenia, Grade 4” value (250 mg BID (n=8)) was 1 (13) n (%). For the same molecule, the “Drug-related thrombocytopenia, all grades” value (250 mg BID (n=8)) was 3 (38) n (%), the “Drug-related vomiting, all grade” value (250 mg BID (n=8)) was 0 n (%) and the “Drug-related weight increased, all grade” value (250 mg BID (n=8)) was 0 n (%). The “DLT: grade 3 QT prolongation” value (250 mg BID cohort) was 1 patient, the “Patients who discontinued owing to AEs (beyond DLT)” value (300 mg BID) was 3 patients and the “Rate of discontinuations owing to AEs” value (300 mg BID) was 38%. For the same molecule, the “Drug-related anemia, Grade 1/2” value (300 mg BID (n=12)) was 1 (8) n (%), the “Drug-related anemia, Grade 3” value (300 mg BID (n=12)) was 2 (17) n (%) and the “Drug-related anemia, Grade 4” value (300 mg BID (n=12)) was 0 n (%). The “Drug-related anemia, all grades” value (300 mg BID (n=12)) was 3 (25) n (%), the “Drug-related diarrhea, all grade” value (300 mg BID (n=12)) was 1 (8) n (%) and the “Drug-related diarrhea, grade 3 or 4” value (300 mg BID (n=12)) was 0 n (%). The “Drug-related dizziness, all grade” value (300 mg BID (n=12)) was 3 (25) n (%), the “Drug-related dizziness, grade 3 or 4” value (300 mg BID (n=12)) was 0 n (%) and the “Drug-related esophageal reflux, all grade” value (300 mg BID (n=12)) was 1 (8) n (%). For the same molecule, the “Drug-related esophageal reflux, grade 3 or 4” value (300 mg BID (n=12)) was 0 n (%), the “Drug-related headache, all grade” value (300 mg BID (n=12)) was 0 n (%) and the “Drug-related nausea, all grade” value (300 mg BID (n=12)) was 4 (33) n (%). The “Drug-related nausea, grade 3 or 4” value (300 mg BID (n=12)) was 0 n (%), the “Drug-related paresthesia, all grade” value (300 mg BID (n=12)) was 2 (17) n (%) and the “Drug-related paresthesia, grade 3 or 4” value (300 mg BID (n=12)) was 1 (8) n (%). The “Drug-related thrombocytopenia, Grade 1/2” value (300 mg BID (n=12)) was 3 (25) n (%), the “Drug-related thrombocytopenia, Grade 3” value (300 mg BID (n=12)) was 1 (8) n (%) and the “Drug-related thrombocytopenia, Grade 4” value (300 mg BID (n=12)) was 0 n (%). For the same molecule, the “Drug-related thrombocytopenia, all grades” value (300 mg BID (n=12)) was 4 (33) n (%), the “Drug-related vomiting, all grade” value (300 mg BID (n=12)) was 0 n (%) and the “Drug-related weight increased, all grade” value (300 mg BID (n=12)) was 1 (8) n (%). The “Drug-related weight increased, grade 3 or 4” value (300 mg BID (n=12)) was 0 n (%).
